Tested on: U2OS
Assay: Multiplex assay against U2OS
Format: toxicity, cell-based
Conditions: human
Procedure, shortened: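 Per cents of healthy-nucleus cells form the tubulin, mitochondrial-mass and membrane-permeability phenotype values. Live cells were stained at seeding with Hoechst33342, BioTracker Green Microtubule Cytoskeleton Dye, MitoTracker Red and Annexin V Alexa Fluor 680. After compound addition they were imaged on a CQ1 microscope at 37°C and 5% CO2, and CellPathfinder machine-learning gating split them into Hoechst high-intensity objects or normal cells, normal cells into healthy, pyknosed or fragmented nuclei, and pyknosed cells into mitotic or apoptotic.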

[1] = 12 h, 1 µM, compound concentration 1 uM, replicate 1
[2] = 12 h, 1 µM, compound concentration 1 uM, replicate 2
[3] = 12 h, 10 µM, compound concentration 10 uM, replicate 1
[4] = 12 h, 10 µM, compound concentration 10 uM, replicate 2
[5] = 24 h, 1 µM, compound concentration 1 uM, replicate 1
[6] = 24 h, 1 µM, compound concentration 1 uM, replicate 2
[7] = 24 h, 10 µM, compound concentration 10 uM, replicate 1
[8] = 24 h, 10 µM, compound concentration 10 uM, replicate 2
[9] = 48 h, 1 µM, compound concentration 1 uM, replicate 1
[10] = 48 h, 1 µM, compound concentration 1 uM, replicate 2
[11] = 48 h, 10 µM, compound concentration 10 uM, replicate 1
[12] = 48 h, 10 µM, compound concentration 10 uM, replicate 2

With `Cc1cn(-c2cc(NC(=O)c3ccc(C)c(Nc4nccc(-c5cccnc5)n4)c3)cc(C(F)(F)F)c2)cn1` [NILOTINIB] the “Population Apoptotic (%)” value [1] was 46%, the “Population Fragmented Nuclei (%)” value [1] was 14% and the “Population Healthy Nuclei (%)” value [1] was 69%. For the same molecule, the “Population Hoechst High Intensity Objects (%)” value [1] was 8%, the “Population Membrane Permeable-Phenotype (%)” value [1] was 10% and the “Population Mitochondria Different-Phenotype (%)” value [1] was 77%. The “Population Mitotic Cells (%)” value [1] was 53%, the “Population Normal (%)” value [1] was 91% and the “Population Pyknosed Nuclei (%)” value [1] was 16%. For the same molecule, the “Population Tubulin-Different-Phenotype (%)” value [1] was 94%, the “Total Cell Count” value [1] was 134 and the “Population Apoptotic (%)” value [2] was 25%. The “Population Fragmented Nuclei (%)” value [2] was 1%, the “Population Healthy Nuclei (%)” value [2] was 86% and the “Population Membrane Permeable-Phenotype (%)” value [2] was 1%. For the same molecule, the “Population Mitochondria Different-Phenotype (%)” value [2] was 18%, the “Population Mitotic Cells (%)” value [2] was 75% and the “Population Pyknosed Nuclei (%)” value [2] was 11%. The “Population Tubulin-Different-Phenotype (%)” value [2] was 10%, the “Total Cell Count” value [2] was 66 and the “Population Apoptotic (%)” value [3] was 86%. The “Population Fragmented Nuclei (%)” value [3] was 45%, the “Population Healthy Nuclei (%)” value [3] was 20% and the “Population Hoechst High Intensity Objects (%)” value [3] was 49%. The “Population Membrane Permeable-Phenotype (%)” value [3] was 30%, the “Population Mitochondria Different-Phenotype (%)” value [3] was 89% and the “Population Mitotic Cells (%)” value [3] was 13%. For the same molecule, the “Population Normal (%)” value [3] was 50%, the “Population Pyknosed Nuclei (%)” value [3] was 33% and the “Population Tubulin-Different-Phenotype (%)” value [3] was 93%. The “Total Cell Count” value [3] was 185, the “Population Apoptotic (%)” value [4] was 33% and the “Population Fragmented Nuclei (%)” value [4] was 18%. The “Population Healthy Nuclei (%)” value [4] was 72%, the “Population Hoechst High Intensity Objects (%)” value [4] was 7% and the “Population Membrane Permeable-Phenotype (%)” value [4] was 4%. For the same molecule, the “Population Mitochondria Different-Phenotype (%)” value [4] was 61%, the “Population Mitotic Cells (%)” value [4] was 66% and the “Population Normal (%)” value [4] was 92%. For the same molecule, the “Population Pyknosed Nuclei (%)” value [4] was 9%, the “Population Tubulin-Different-Phenotype (%)” value [4] was 63% and the “Total Cell Count” value [4] was 73. The “Population Apoptotic (%)” value [5] was 55%, the “Population Fragmented Nuclei (%)” value [5] was 12% and the “Population Healthy Nuclei (%)” value [5] was 66%. The “Population Hoechst High Intensity Objects (%)” value [5] was 6%, the “Population Membrane Permeable-Phenotype (%)” value [5] was 14% and the “Population Mitochondria Different-Phenotype (%)” value [5] was 73%. The “Population Mitotic Cells (%)” value [5] was 44%, the “Population Normal (%)” value [5] was 93% and the “Population Pyknosed Nuclei (%)” value [5] was 20%. The “Population Tubulin-Different-Phenotype (%)” value [5] was 92%, the “Total Cell Count” value [5] was 135 and the “Population Apoptotic (%)” value [6] was 40%. For the same molecule, the “Population Fragmented Nuclei (%)” value [6] was 14%, the “Population Healthy Nuclei (%)” value [6] was 79% and the “Population Hoechst High Intensity Objects (%)” value [6] was 5%. The “Population Membrane Permeable-Phenotype (%)” value [6] was 2%, the “Population Mitochondria Different-Phenotype (%)” value [6] was 20% and the “Population Mitotic Cells (%)” value [6] was 60%. For the same molecule, the “Population Normal (%)” value [6] was 94%, the “Population Pyknosed Nuclei (%)” value [6] was 5% and the “Population Tubulin-Different-Phenotype (%)” value [6] was 12%. For the same molecule, the “Total Cell Count” value [6] was 67, the “Population Apoptotic (%)” value [7] was 85% and the “Population Fragmented Nuclei (%)” value [7] was 60%. The “Population Healthy Nuclei (%)” value [7] was 16%, the “Population Hoechst High Intensity Objects (%)” value [7] was 60% and the “Population Membrane Permeable-Phenotype (%)” value [7] was 29%. For the same molecule, the “Population Mitochondria Different-Phenotype (%)” value [7] was 71%, the “Population Mitotic Cells (%)” value [7] was 14% and the “Population Normal (%)” value [7] was 39%. The “Population Pyknosed Nuclei (%)” value [7] was 23%, the “Population Tubulin-Different-Phenotype (%)” value [7] was 78% and the “Total Cell Count” value [7] was 184. For the same molecule, the “Population Apoptotic (%)” value [8] was 0%, the “Population Fragmented Nuclei (%)” value [8] was 12% and the “Population Healthy Nuclei (%)” value [8] was 83%. The “Population Hoechst High Intensity Objects (%)” value [8] was 2%, the “Population Membrane Permeable-Phenotype (%)” value [8] was 1% and the “Population Mitochondria Different-Phenotype (%)” value [8] was 42%. For the same molecule, the “Population Mitotic Cells (%)” value [8] was 100%, the “Population Normal (%)” value [8] was 97% and the “Population Pyknosed Nuclei (%)” value [8] was 4%. For the same molecule, the “Population Tubulin-Different-Phenotype (%)” value [8] was 30%, the “Total Cell Count” value [8] was 93 and the “Population Apoptotic (%)” value [9] was 65%. For the same molecule, the “Population Fragmented Nuclei (%)” value [9] was 14%, the “Population Healthy Nuclei (%)” value [9] was 67% and the “Population Hoechst High Intensity Objects (%)” value [9] was 3%. For the same molecule, the “Population Membrane Permeable-Phenotype (%)” value [9] was 16%, the “Population Mitochondria Different-Phenotype (%)” value [9] was 54% and the “Population Mitotic Cells (%)” value [9] was 34%. For the same molecule, the “Population Normal (%)” value [9] was 96%, the “Population Pyknosed Nuclei (%)” value [9] was 17% and the “Population Tubulin-Different-Phenotype (%)” value [9] was 80%. For the same molecule, the “Total Cell Count” value [9] was 127, the “Population Apoptotic (%)” value [10] was 25% and the “Population Fragmented Nuclei (%)” value [10] was 4%. For the same molecule, the “Population Healthy Nuclei (%)” value [10] was 92%, the “Population Hoechst High Intensity Objects (%)” value [10] was 5% and the “Population Membrane Permeable-Phenotype (%)” value [10] was 6%. The “Population Mitochondria Different-Phenotype (%)” value [10] was 18%, the “Population Mitotic Cells (%)” value [10] was 75% and the “Population Normal (%)” value [10] was 94%. The “Population Pyknosed Nuclei (%)” value [10] was 3%, the “Population Tubulin-Different-Phenotype (%)” value [10] was 24% and the “Total Cell Count” value [10] was 64. The “Population Apoptotic (%)” value [11] was 85%, the “Population Fragmented Nuclei (%)” value [11] was 69% and the “Population Healthy Nuclei (%)” value [11] was 10%. For the same molecule, the “Population Hoechst High Intensity Objects (%)” value [11] was 61%, the “Population Membrane Permeable-Phenotype (%)” value [11] was 24% and the “Population Mitochondria Different-Phenotype (%)” value [11] was 33%. For the same molecule, the “Population Mitotic Cells (%)” value [11] was 15%, the “Population Normal (%)” value [11] was 38% and the “Population Pyknosed Nuclei (%)” value [11] was 19%. The “Population Tubulin-Different-Phenotype (%)” value [11] was 40%, the “Total Cell Count” value [11] was 245 and the “Population Apoptotic (%)” value [12] was 11%. For the same molecule, the “Population Fragmented Nuclei (%)” value [12] was 15%, the “Population Healthy Nuclei (%)” value [12] was 75% and the “Population Hoechst High Intensity Objects (%)” value [12] was 4%. For the same molecule, the “Population Membrane Permeable-Phenotype (%)” value [12] was 8%, the “Population Mitochondria Different-Phenotype (%)” value [12] was 20% and the “Population Mitotic Cells (%)” value [12] was 88%. For the same molecule, the “Population Normal (%)” value [12] was 95%, the “Population Pyknosed Nuclei (%)” value [12] was 9% and the “Population Tubulin-Different-Phenotype (%)” value [12] was 25%. The “Total Cell Count” value [12] was 132.
